Published values from different studies.
Protocols differ between the studies behind these lines.
PIP4K2A: Phosphatidylinositol 5-phosphate 4-kinase type-2 alpha (PIP4K2A, Homo sapiens, UniProt P48426)
BRD9: Bromodomain-containing protein 9 (BRD9, Homo sapiens, UniProt Q9H8M2)
PKMYT1: Membrane-associated tyrosine- and threonine-specific cdc2-inhibitory kinase (PKMYT1, Homo sapiens, UniProt Q99640)

The inhibition of Cc1cc(O)c(-c2ccc([C@@H](C)CN(C)C)cc2)c2c1[nH]c(=O)c1sccc12 is reported as -0.0609% (PIP4K2A; enzyme activity; inhibitor; 0.1 µM).
For Cc1cc(F)cc2c(CCC(=O)N[C@@H]3C(=O)NC[C@H]3O)c(-c3ccc(F)cc3)[nH]c12, the inhibition was -2% (Beta-2 adrenergic receptor (ADRB2, Homo sapiens, UniProt P07550); cell-free assay; 10 µM).
C#Cc1cc(-c2cc(Nc3nc(N[C@@H](C)c4ccc(F)cn4)ncc3Cl)n[nH]2)ccc1C=O gave an inhibition of 18.9% (G protein-coupled receptor kinase 6 (GRK6, Homo sapiens, UniProt P43250); enzyme activity; inhibitor; 0.2 µM).
CC(=O)ON=C1C=CC(=C(C#N)c2ccccc2)C=C1 has an activity vs control of 76% (Serine/threonine-protein kinase haspin (HASPIN, Homo sapiens, UniProt Q8TF76); enzyme activity; inhibitor; ADP detection; 2 µM).
For CCN1/C(=C/C(C)=O)Sc2ccc(F)cc21, the inhibition was 0% (Histamine H3 receptor (HRH3, Homo sapiens, UniProt Q9Y5N1); ligand displacement; radioligand; 10 µM).
CCCC[C@H](NC(C)=O)C(=O)N[C@H]1CC(=O)NCCCC[C@@H](C(=O)N2CCC[C@@H]2C(=O)N[C@@H](C(=O)N2CCC[C@@H]2C(N)=O)C(C)C)NC(=O)[C@H](Cc2c[nH]c3ccccc23)NC(=O)[C@H](CCCNC(=N)N)NC(=O)[C@@H](Cc2ccccc2)NC(=O)[C@@H]2CCCN2C1=O gave an Emax of 102% (Melanocortin receptor 5 (MC5R, Homo sapiens, UniProt P33032); cAMP; agonist).
CCC(=O)c1cc(-c2cc(OC)c(Cn3ccnc3)c(OC)c2)c2ccccn12 gave a ΔTm of 9.8 °C (BRD9; thermal stability; DSF; 200 µM).
COc1ccc2oc(-c3ccc4nc(N)oc4c3)c/c(=N\c3ccccc3NC(=O)CCN)c2c1 has a remaining binding of 108% (PIP4K2A; binding; 1 µM).
With CC(=O)c1cc(-c2cccc(C(F)(F)F)c2)c2ccccn12 the ΔTm was 3 °C (BRD9; thermal stability; DSF; 200 µM).
With CCCCC(=O)Nc1ccc(-c2ccc3ncn(CCC)c(=O)c3c2)cn1 the remaining binding was 86% (PKMYT1; binding; competition with immobilised ligand; 0.5 µM).
COc1cc(-c2cc(C(C)=O)n3ccccc23)cc(OC)c1CN(C)C has a ΔTm of 16.5 °C (BRD9; thermal stability; DSF; 200 µM).
The inhibition of Cc1ncc(-c2cc3cc(-c4c(C)ccc(O)c4C)cnc3[nH]2)cn1 is reported as 97.2% (PKMYT1; cell-free assay; TR-FRET; 0.1235 µM).
COc1cc(-c2cc(C(C)=O)n3ccccc23)c(OC)cc1C(C)=O has a ΔTm of 7.5 °C (BRD9; thermal stability; DSF; 200 µM).
The inhibition of NC/C(=C\F)COc1cccc(Cn2c(=S)[nH]c(=O)c3[nH]cnc32)c1 is reported as less than 50% (Ileal sodium/bile acid cotransporter (SLC10A2, Homo sapiens, UniProt Q12908); transporter uptake; inhibitor; 30 µM).
With C1=C/COCc2cc(ccc2OCCN2CCCC2)Nc2nccc(n2)-c2cccc(c2)COC/1 the remaining binding was 5.9% (Cyclin-dependent kinase-like 3 (CDKL3, Homo sapiens, UniProt Q8IVW4); binding; 0.1 µM).
CCC(=O)c1cc(-c2cc(OC)c(Cn3ccnc3)cc2OC)c2ccccn12 has a ΔTm of 9.5 °C (BRD9; thermal stability; DSF; 200 µM).
